Reference: ChEMBL document CHEMBL3232791, “Synthesis and antibacterial evaluation of amino acid-antibiotic conjugates” (2014)

Key:
Type in all cases: functional
Staphylococcus aureus [1] = test: Antibacterial activity against Staphylococcus aureus RN4220 assessed as growth inhibition at 200 ug/ml after 16 hrs by spectrophotometric analysis; settings: RN4220, 16 h, read-out: GI
Summary of the method: (§1)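 Growth inhibition read as OD600 on 300 µL culture samples, with untreated control cultures taken as maximum growth. Percent inhibition = (OD600 control − OD600 treated) × 100 / OD600 control. Parent antibiotics and their conjugates were run in parallel at three concentrations per compound, in biological duplicate.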

Staphylococcus aureus [2] = test: Antibacterial activity against Staphylococcus aureus RN4220 assessed as growth inhibition at 100 ug/ml after 16 hrs by spectrophotometric analysis; settings: RN4220, 16 h, read-out: GI; summary of the method: as §1
Staphylococcus aureus [3] = test: Antibacterial activity against Staphylococcus aureus RN4220 assessed as growth inhibition at 50 ug/ml after 16 hrs by spectrophotometric analysis; settings: RN4220, 16 h, read-out: GI; summary of the method: as §1
Bacillus subtilis [4] = test: Antibacterial activity against Bacillus subtilis 168 assessed as growth inhibition at 40 ug/ml after 16 hrs by spectrophotometric analysis; settings: subsp. subtilis str. 168, 16 h, read-out: GI; summary of the method: as §1
Bacillus subtilis [5] = test: Antibacterial activity against Bacillus subtilis 168 assessed as growth inhibition at 20 ug/ml after 16 hrs by spectrophotometric analysis; settings: subsp. subtilis str. 168, 16 h, read-out: GI; summary of the method: as §1
Bacillus subtilis [6] = test: Antibacterial activity against Bacillus subtilis 168 assessed as growth inhibition at 10 ug/ml after 16 hrs by spectrophotometric analysis; settings: subsp. subtilis str. 168, 16 h, read-out: GI; summary of the method: as §1
Escherichia coli [7] = test: Antibacterial activity against Escherichia coli DH5alpha assessed as growth inhibition at 10 ug/ml after 16 hrs by spectrophotometric method; settings: DH5[alpha], read-out: GI; summary of the method: as §1
Escherichia coli [8] = test: Antibacterial activity against Escherichia coli DH5alpha assessed as growth inhibition at 5 ug/ml after 16 hrs by spectrophotometric method; settings: DH5[alpha], read-out: GI; summary of the method: as §1
Escherichia coli [9] = test: Antibacterial activity against Escherichia coli DH5alpha assessed as growth inhibition at 2.5 ug/ml after 16 hrs by spectrophotometric method; settings: DH5[alpha], read-out: GI; summary of the method: as §1
Staphylococcus aureus [10] = test: Antibacterial activity against Staphylococcus aureus RN4220 assessed as growth inhibition at 60 ug/ml after 16 hrs by spectrophotometric analysis; settings: RN4220, 16 h, read-out: GI; summary of the method: as §1
Staphylococcus aureus [11] = test: Antibacterial activity against Staphylococcus aureus RN4220 assessed as growth inhibition at 30 ug/ml after 16 hrs by spectrophotometric analysis; settings: RN4220, 16 h, read-out: GI; summary of the method: as §1
Staphylococcus aureus [12] = test: Antibacterial activity against Staphylococcus aureus RN4220 assessed as growth inhibition at 15 ug/ml after 16 hrs by spectrophotometric analysis; settings: RN4220, 16 h, read-out: GI; summary of the method: as §1
Pseudomonas aeruginosa [13] = test: Antibacterial activity against Pseudomonas aeruginosa PAO1 assessed as growth inhibition at 10 ug/ml after 16 hrs by spectrophotometric analysis; settings: PAO1, 16 h, read-out: GI; summary of the method: as §1
Pseudomonas aeruginosa [14] = test: Antibacterial activity against Pseudomonas aeruginosa PAO1 assessed as growth inhibition at 40 ug/ml after 16 hrs by spectrophotometric analysis; settings: PAO1, 16 h, read-out: GI; summary of the method: as §1
Pseudomonas aeruginosa [15] = test: Antibacterial activity against Pseudomonas aeruginosa PAO1 assessed as growth inhibition at 20 ug/ml after 16 hrs by spectrophotometric analysis; settings: PAO1, 16 h, read-out: GI; summary of the method: as §1
Bacillus subtilis [16] = test: Antibacterial activity against Bacillus subtilis 168 assessed as growth inhibition at 5 ug/ml after 16 hrs by spectrophotometric analysis; settings: subsp. subtilis str. 168, 16 h, read-out: GI; summary of the method: as §1
Escherichia coli [17] = test: Antibacterial activity against Escherichia coli DH5alpha assessed as growth inhibition at 3 ug/ml after 16 hrs by spectrophotometric method; settings: DH5[alpha], read-out: GI; summary of the method: as §1
Escherichia coli [18] = test: Antibacterial activity against Escherichia coli DH5alpha assessed as growth inhibition at 1.5 ug/ml after 16 hrs by spectrophotometric method; settings: DH5[alpha], read-out: GI; summary of the method: as §1
Escherichia coli [19] = test: Antibacterial activity against Escherichia coli DH5alpha assessed as growth inhibition at 0.75 ug/ml after 16 hrs by spectrophotometric method; settings: DH5[alpha], read-out: GI; summary of the method: as §1

| SMILES | inhibition of growth at 200 µg/mL (Staphylococcus aureus [1]) | inhibition of growth at 100 µg/mL (Staphylococcus aureus [2]) | inhibition of growth at 50 µg/mL (Staphylococcus aureus [3]) | inhibition of growth at 40 µg/mL (Bacillus subtilis [4]) | inhibition of growth at 20 µg/mL (Bacillus subtilis [5]) | inhibition of growth at 10 µg/mL (Bacillus subtilis [6]) | inhibition of growth at 10 µg/mL (Escherichia coli [7]) | inhibition of growth at 5 µg/mL (Escherichia coli [8]) | inhibition of growth at 2.5 µg/mL (Escherichia coli [9]) | inhibition of growth at 60 µg/mL (Staphylococcus aureus [10]) | inhibition of growth at 30 µg/mL (Staphylococcus aureus [11]) | inhibition of growth at 15 µg/mL (Staphylococcus aureus [12]) | inhibition of growth at 10 µg/mL (Pseudomonas aeruginosa [13]) | inhibition of growth at 40 µg/mL (Pseudomonas aeruginosa [14]) | inhibition of growth at 20 µg/mL (Pseudomonas aeruginosa [15]) | inhibition of growth at 5 µg/mL (Bacillus subtilis [16]) | inhibition of growth at 3 µg/mL (Escherichia coli [17]) | inhibition of growth at 1.5 µg/mL (Escherichia coli [18]) | inhibition of growth at 0.75 µg/mL (Escherichia coli [19]) |
| --- | --- | --- | --- | --- | --- | --- | --- | --- | --- | --- | --- | --- | --- | --- | --- | --- | --- | --- | --- |
| CCn1cc(C(=O)O)c(=O)c2cnc(N3CCN(C(=O)CNC(=O)OCc4ccccc4)CC3)nc21 | 57.4% | 52.2% | 32.9% | 91.7% | -7.68% | 88.2% | -8.93% | -11.1% | -13.4% |  |  |  |  |  |  |  |  |  |  |
| CCn1cc(C(=O)O)c(=O)c2cnc(N3CCN(C(=O)[C@H](C)NC(=O)OCc4ccccc4)CC3)nc21 | 63% | 55.4% | 38% | 60.1% | 5.34% | 90.3% | 1.75% | -12.1% | -12% |  |  |  |  |  |  |  |  |  |  |
| CCn1cc(C(=O)O)c(=O)c2cnc(N3CCN(C(=O)[C@@H](NC(=O)OCc4ccccc4)C(C)C)CC3)nc21 | 70.6% | 60% | 45.7% | 78.2% | 17% | 4.69% | 27.2% | -6.67% | -9.71% |  |  |  |  |  |  |  |  |  |  |
| CCn1cc(C(=O)O)c(=O)c2cnc(N3CCN(C(=O)[C@H](Cc4ccccc4)NC(=O)OCc4ccccc4)CC3)nc21 | 72.9% | 60.1% | 49.6% | 77% | 13.8% | 6.09% | 9.45% | -6.38% | -11.5% |  |  |  |  |  |  |  |  |  |  |
| CCn1cc(C(=O)O)c(=O)c2cnc(N3CCN(C(=O)[C@H](CCCCNC(=O)OCc4ccccc4)NC(=O)OCc4ccccc4)CC3)nc21 | 52.4% | 28.2% | -20.2% | 89.9% | -4.87% | -7.86% | -6.9% | -9.63% | -13.2% |  |  |  |  |  |  |  |  |  |  |
| CCn1cc(C(=O)O)c(=O)c2cc(F)c(N3CCN(C(=O)CNC(=O)OCc4ccccc4)CC3)cc21 |  |  |  |  | 89.5% | 90.2% |  |  |  | 88.5% | 85.7% | 83.6% | -16.2% | 81.5% | 10.6% | 91.6% | 20.8% | 9.75% | 5.96% |
| CCn1cc(C(=O)O)c(=O)c2cc(F)c(N3CCN(C(=O)[C@H](C)NC(=O)OCc4ccccc4)CC3)cc21 |  |  |  |  | 90.5% | 91.4% |  |  |  | 91% | 81.8% | 74.1% | -26.8% | 20.5% | -14.2% | 92.2% | 3.52% | -0.24% | 0.21% |
| CCn1cc(C(=O)O)c(=O)c2cc(F)c(N3CCN(C(=O)C(C)NC(=O)OCc4ccccc4)CC3)cc21 (stereo not drawn) |  |  |  |  | 90.3% | 91.4% |  |  |  | 86.1% | 77.9% | 51.5% | -25.7% | 25.8% | -19.8% | 92.3% | 0.77% | 1.25% | -4.73% |
| CCn1cc(C(=O)O)c(=O)c2cc(F)c(N3CCN(C(=O)[C@H](Cc4ccccc4)NC(=O)OCc4ccccc4)CC3)cc21 |  |  |  |  | 90.1% | 61.1% |  |  |  | 92.7% | 89.6% | 12% | -28% | 5.69% | -18.6% | 49.1% | 0.54% | 3.79% | -0.95% |
